Measurements from ChEMBL document CHEMBL4325921, “Potent Triazolopyridine Myeloperoxidase Inhibitors” (ACS Med Chem Lett, 2018).
One block for each molecule: values may come before it. Active and inactive are the calls of the source. The rule behind the calls is not given here.

Key:
Eosinophil peroxidase = molecular target: T1, Eosinophil peroxidase (Homo sapiens, UniProt P11678); test: Inhibition of human EPX bromination activity assessed as reduction in H2O2 catalyzed 3-bromo tyrosine formation from tyrosine and potassium bromide preincubated for 10 mins followed by tyrosine/potassium bromide/H2O2 addition measured after 15 mins by RP-UPLC analysis
T1 sequence (P11678 whole entry): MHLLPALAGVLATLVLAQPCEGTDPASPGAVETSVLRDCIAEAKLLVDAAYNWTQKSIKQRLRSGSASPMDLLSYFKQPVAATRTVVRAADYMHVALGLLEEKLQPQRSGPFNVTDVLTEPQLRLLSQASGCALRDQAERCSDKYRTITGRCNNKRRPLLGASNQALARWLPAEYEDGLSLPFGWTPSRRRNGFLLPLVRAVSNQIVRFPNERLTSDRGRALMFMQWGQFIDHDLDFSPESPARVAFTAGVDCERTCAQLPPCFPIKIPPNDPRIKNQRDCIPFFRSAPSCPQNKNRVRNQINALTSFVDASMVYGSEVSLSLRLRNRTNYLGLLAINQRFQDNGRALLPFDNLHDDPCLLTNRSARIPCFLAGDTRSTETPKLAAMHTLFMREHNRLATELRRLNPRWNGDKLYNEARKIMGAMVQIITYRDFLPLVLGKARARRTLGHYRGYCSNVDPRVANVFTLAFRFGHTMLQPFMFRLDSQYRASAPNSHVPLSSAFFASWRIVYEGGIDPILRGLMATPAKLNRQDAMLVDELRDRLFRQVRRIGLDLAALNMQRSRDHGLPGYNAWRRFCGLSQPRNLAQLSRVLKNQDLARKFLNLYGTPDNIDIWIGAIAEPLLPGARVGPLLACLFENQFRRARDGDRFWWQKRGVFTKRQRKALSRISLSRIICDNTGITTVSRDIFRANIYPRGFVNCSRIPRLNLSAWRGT

[1] = Plasma concentration in human MPO transgenic mouse model of PMA-induced acute inflammation at 10 mg/kg, po; type: ADME, organism-based; details: in vivo
[2] = Plasma concentration in human MPO transgenic mouse model of PMA-induced acute inflammation at 30 mg/kg, po; type: ADME, organism-based; details: in vivo
Mus musculus [3] = test: (§1) In vivo inhibition of PMA-stimulated MPO in human MPO transgenic mouse model of acute inflammation assessed as reduction in hypochlorous acid production in blood at 30 mg/kg, po administered 20 mins prior to PMA stimulation and measured after 2 mins by luminol chemiluminescence assay relative to control; type: functional
Outline: (§2)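 Mice were dosed with test compound, then given PMA 20 minutes later to stimulate MPO through neutrophil degranulation. After 2 minutes, blood samples were treated with luminol. Chemiluminescence was read as MPO-dependent hypochlorous acid production.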

[4] = Protein binding in mouse plasma; type: ADME, cell-free; details: read-out: PPB (converted)
[5] = AUC in mouse at 3 mg/kg, po after 8 hrs; type: ADME, organism-based; parameters: dose 3 mg/kg, time < 8 hr, route oral; details: in vivo
[6] = Cmax in mouse at 3 mg/kg, po; type: ADME, organism-based; parameters: dose 3 mg/kg, route oral; details: in vivo
Myeloperoxidase [7] = molecular target: T2, Myeloperoxidase (Homo sapiens, UniProt P05164); test: Inhibition of human PMN leukocytes MPO peroxidation activity using H2O2 as substrate preincubated for 10 mins followed by H2O2 addition and measured for 15 mins by amplex red reagent based assay
T2 sequence (P05164 whole entry): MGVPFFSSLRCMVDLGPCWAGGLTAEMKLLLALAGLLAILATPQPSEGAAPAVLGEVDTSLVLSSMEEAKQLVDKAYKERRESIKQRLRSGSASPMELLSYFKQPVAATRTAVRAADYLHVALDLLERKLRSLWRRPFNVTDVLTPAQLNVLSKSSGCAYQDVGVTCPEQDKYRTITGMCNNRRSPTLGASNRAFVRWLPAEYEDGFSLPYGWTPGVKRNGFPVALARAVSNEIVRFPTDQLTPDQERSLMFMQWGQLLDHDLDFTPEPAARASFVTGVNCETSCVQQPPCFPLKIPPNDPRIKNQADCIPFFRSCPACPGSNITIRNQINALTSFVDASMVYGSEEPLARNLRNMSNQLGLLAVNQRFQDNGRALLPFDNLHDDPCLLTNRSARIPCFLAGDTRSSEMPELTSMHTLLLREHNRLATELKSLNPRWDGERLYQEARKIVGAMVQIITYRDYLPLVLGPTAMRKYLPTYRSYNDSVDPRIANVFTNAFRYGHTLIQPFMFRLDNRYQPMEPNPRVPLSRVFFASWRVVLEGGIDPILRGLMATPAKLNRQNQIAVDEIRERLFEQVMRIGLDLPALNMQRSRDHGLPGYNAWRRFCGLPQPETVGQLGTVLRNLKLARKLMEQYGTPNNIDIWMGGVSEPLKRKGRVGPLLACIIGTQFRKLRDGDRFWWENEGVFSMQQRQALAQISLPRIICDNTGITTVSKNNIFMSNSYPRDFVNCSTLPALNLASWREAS

Thyroid peroxidase = molecular target: T3, Thyroid peroxidase (Homo sapiens, UniProt P07202); test: Inhibition of human TPO assessed as reduction in H2O2 catalyzed 3,5-iodo tyrosine formation from 3-iodotyrosine and potassium iodide preincubated for 10 mins followed by tyrosine/potassium bromide/H2O2 addition measured after 15 mins
T3 sequence (P07202 whole entry): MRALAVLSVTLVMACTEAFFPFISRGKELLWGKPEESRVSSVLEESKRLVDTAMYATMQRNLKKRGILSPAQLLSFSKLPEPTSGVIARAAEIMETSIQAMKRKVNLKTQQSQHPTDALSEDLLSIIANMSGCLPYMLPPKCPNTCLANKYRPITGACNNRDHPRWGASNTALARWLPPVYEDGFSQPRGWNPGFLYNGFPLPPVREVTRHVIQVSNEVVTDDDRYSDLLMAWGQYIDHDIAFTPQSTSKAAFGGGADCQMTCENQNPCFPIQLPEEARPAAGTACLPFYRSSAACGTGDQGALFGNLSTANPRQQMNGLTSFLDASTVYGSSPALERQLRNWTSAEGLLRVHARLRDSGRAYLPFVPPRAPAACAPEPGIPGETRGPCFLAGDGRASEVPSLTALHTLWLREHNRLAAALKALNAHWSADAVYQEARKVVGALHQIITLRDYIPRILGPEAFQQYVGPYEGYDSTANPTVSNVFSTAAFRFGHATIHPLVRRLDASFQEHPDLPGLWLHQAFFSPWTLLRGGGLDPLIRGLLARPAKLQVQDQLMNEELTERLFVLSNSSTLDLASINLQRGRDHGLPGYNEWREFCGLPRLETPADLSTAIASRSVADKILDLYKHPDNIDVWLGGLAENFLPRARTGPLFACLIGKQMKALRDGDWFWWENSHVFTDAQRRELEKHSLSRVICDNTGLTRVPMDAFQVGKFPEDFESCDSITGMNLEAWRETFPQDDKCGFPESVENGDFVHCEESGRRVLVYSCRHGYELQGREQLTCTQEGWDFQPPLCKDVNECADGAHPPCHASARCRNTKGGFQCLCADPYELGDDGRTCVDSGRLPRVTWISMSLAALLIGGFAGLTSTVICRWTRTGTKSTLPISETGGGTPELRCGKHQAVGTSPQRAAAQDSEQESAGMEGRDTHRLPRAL

Mus musculus [8] = test: In vivo inhibition of PMA-stimulated MPO in human MPO transgenic mouse model of acute inflammation assessed as reduction in hypochlorous acid production in blood administered orally 20 mins prior to PMA stimulation and measured after 2 mins by luminol chemiluminescence assay; type: functional, organism-based; outline: as §2
[9] = Protein binding in human plasma; type: ADME, cell-free; details: read-out: PPB (converted)
Lactoperoxidase = Lactoperoxidase (Homo sapiens, UniProt P22079); test: Inhibition of human LPO assessed as reduction in H2O2 catalyzed 3,5-iodo tyrosine formation from 3-iodotyrosine and potassium iodide preincubated for 10 mins followed by tyrosine/potassium bromide/H2O2 addition measured after 15 mins
Lactoperoxidase, sequence (P22079 whole entry): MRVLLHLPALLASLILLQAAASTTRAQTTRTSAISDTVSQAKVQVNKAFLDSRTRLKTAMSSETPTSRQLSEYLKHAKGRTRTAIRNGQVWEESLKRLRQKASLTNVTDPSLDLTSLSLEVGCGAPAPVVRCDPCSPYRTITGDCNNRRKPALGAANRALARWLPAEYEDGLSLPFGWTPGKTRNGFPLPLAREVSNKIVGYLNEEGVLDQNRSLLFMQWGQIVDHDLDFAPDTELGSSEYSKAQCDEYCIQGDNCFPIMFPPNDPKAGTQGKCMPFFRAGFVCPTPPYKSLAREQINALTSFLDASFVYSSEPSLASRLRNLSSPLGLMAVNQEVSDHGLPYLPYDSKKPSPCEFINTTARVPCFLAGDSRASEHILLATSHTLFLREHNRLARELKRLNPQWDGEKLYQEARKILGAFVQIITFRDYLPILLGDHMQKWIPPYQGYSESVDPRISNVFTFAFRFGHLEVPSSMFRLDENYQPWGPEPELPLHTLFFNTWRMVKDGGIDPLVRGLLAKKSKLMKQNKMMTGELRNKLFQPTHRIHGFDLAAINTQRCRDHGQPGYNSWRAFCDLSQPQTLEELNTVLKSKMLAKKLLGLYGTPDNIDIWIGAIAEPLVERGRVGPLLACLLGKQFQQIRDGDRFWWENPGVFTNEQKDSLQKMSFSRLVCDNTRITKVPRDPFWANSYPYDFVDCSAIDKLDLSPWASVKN

Mus musculus [10] = test: as §1, with “10” for “30”; type: functional; outline: as §2
Myeloperoxidase [11] = molecular target: T2, Myeloperoxidase; test: Inhibition of human PMN leukocytes MPO chlorination activity using H2O2 as substrate preincubated for 10 mins followed by H2O2 addition and measured for 15 mins in presence of NaCl by aminophenyl fluorescein based assay
Mus musculus [12] = test: In vivo inhibition of […] in mouse model of acute inflammation at 10 to 30 mg/kg, po; type: functional, organism-based
Cytochrome P450 3A4 = Cytochrome P450 3A4 (Homo sapiens, UniProt P08684); test: Inhibition of CYP3A4 (unknown origin); type: ADME
Cytochrome P450 3A4, sequence (P08684 whole entry): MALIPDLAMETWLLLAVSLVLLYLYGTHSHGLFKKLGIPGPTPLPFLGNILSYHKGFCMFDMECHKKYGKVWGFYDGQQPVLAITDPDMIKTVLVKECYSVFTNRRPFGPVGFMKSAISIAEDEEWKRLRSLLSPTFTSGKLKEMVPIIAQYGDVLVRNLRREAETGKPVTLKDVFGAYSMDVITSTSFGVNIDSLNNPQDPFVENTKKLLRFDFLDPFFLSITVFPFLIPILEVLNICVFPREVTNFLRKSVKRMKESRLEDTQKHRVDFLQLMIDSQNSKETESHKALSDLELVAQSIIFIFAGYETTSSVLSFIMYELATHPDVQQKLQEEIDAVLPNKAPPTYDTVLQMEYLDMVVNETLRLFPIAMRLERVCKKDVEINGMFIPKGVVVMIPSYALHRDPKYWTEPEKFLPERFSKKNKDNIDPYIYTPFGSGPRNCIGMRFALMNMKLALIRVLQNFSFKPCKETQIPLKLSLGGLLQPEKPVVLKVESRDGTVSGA

[13] = Half life in pH 1 solution; type: physicochemical
[14] = molecular target: T4, Methylated-DNA--protein-cysteine methyltransferase (Homo sapiens, UniProt P16455); test: Inhibition of recombinant human N-terminal His-tagged MGMT (1 to 207 residues) expressed in Escherichia coli using O-6-benzylguanine as substrate after 30 mins by LC-MS analysis; details: 0.5 h
T4 sequence (P16455 whole entry): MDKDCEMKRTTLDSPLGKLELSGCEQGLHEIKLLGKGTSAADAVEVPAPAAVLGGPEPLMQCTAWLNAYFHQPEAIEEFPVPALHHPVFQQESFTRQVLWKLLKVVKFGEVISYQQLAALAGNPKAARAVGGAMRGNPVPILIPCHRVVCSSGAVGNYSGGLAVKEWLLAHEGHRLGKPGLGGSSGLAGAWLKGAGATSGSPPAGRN

SMILES: Cn1cc(-c2cccc(COc3cc(N)nc4[nH]nnc34)c2)cn1
- IC50 (Myeloperoxidase [7]): 78 nM

SMILES: Nc1cc(OCc2ccccc2F)c2nn[nH]c2n1
- IC50 (Myeloperoxidase [7]): 30 nM

SMILES: Nc1cc(OCc2nn(-c3ccccc3)nc2CO)c2nn[nH]c2n1
- IC50 (Myeloperoxidase [7]): 250 nM

SMILES: Nc1cc(OCc2ccccc2)c2nn[nH]c2n1
- AUC at 8 h [5]: 11 µM·h
- IC50 (Myeloperoxidase [7]): 36 nM
- half-life [13]: > 100 h
- IC50 (Myeloperoxidase [11]): 50 nM
- inhibition (INH) [14]: Active

SMILES: Nc1cc(OCc2ncc(-c3ccccc3)o2)c2nn[nH]c2n1
- IC50 (Myeloperoxidase [7]): 290 nM

SMILES: Nc1cc(OCc2cn(-c3ccccc3)nn2)c2nn[nH]c2n1
- IC50 (Myeloperoxidase [7]): 400 nM

SMILES: Nc1cc(OCc2cccc(-c3ccccc3F)c2)c2nn[nH]c2n1
- IC50 (Myeloperoxidase [7]): 160 nM

SMILES: Cc1nn(-c2ccccc2)nc1COc1cc(N)nc2[nH]nnc12
- IC50 (Cytochrome P450 3A4): 370 nM
- IC50 (Myeloperoxidase [7]): 27 nM

SMILES: Nc1nc(OCc2ccccc2)c2[nH]nnc2n1
- IC50 (Eosinophil peroxidase): 17 nM
- fraction unbound [4]: 0.127
- AUC at 8 h [5]: 22 µM·h
- Cmax [6]: 31 µM
- half-life [13]: 2.8 h
- IC50 (Thyroid peroxidase): 42000 nM
- fraction unbound [9]: 0.006
- IC50 (Lactoperoxidase): > 100000 nM
- IC50 (Myeloperoxidase [11]): 110 to 190 nM
- inhibition (INH) [14]: Active

SMILES: CS(=O)(=O)c1ccccc1COc1cc(N)nc2[nH]nnc12
- IC50 (Myeloperoxidase [7]): 720 nM

Further molecules by falling IC50 (Myeloperoxidase [7]), results first:

- IC50 (Myeloperoxidase [7]): 26 nM
SMILES: Nc1cc(OCc2ccc(Cl)cc2)c2nn[nH]c2n1

- IC50 (Cytochrome P450 3A4): 1500 nM
- IC50 (Myeloperoxidase [7]): 26 nM
SMILES: Cc1c(COc2cc(N)nc3[nH]nnc23)cccc1-c1ccn(C)n1

- IC50 (Myeloperoxidase [7]): 26 nM
SMILES: Nc1cc(OCc2ccccc2Cl)c2nn[nH]c2n1

- IC50 (Myeloperoxidase [7]): 26 nM
SMILES: Nc1cc(OCc2ccccc2-n2cccn2)c2nn[nH]c2n1

- IC50 (Cytochrome P450 3A4): 60 nM
- IC50 (Myeloperoxidase [7]): 24 nM
SMILES: Nc1cc(OCc2cc(-c3cccc(F)c3)ccc2Cl)c2nn[nH]c2n1

- IC50 (Myeloperoxidase [7]): 23 nM
SMILES: Cc1c(COc2cc(N)nc3[nH]nnc23)cccc1-c1cccc(F)c1

- IC50 (Myeloperoxidase [7]): 21 nM
SMILES: Nc1cc(OCc2cccc(Cl)c2)c2nn[nH]c2n1

- IC50 (Myeloperoxidase [7]): 21 nM
SMILES: Nc1cc(OCc2cccc(-c3cccc(F)c3)c2)c2nn[nH]c2n1

- IC50 (Myeloperoxidase [7]): 21 nM
SMILES: Cn1ccc(-c2cccc(COc3cc(N)nc4[nH]nnc34)c2)n1

- IC50 (Myeloperoxidase [7]): 12 nM
SMILES: Nc1cc(OCc2nn(-c3ccccc3)nc2C(F)F)c2nn[nH]c2n1

- IC50 (Eosinophil peroxidase): 22 nM
- concentration [1]: 21 µM
- concentration [2]: 70 µM
- fraction unbound [4]: 0.192
- AUC at 8 h [5]: 18 µM·h
- Cmax [6]: 17 µM
- IC50 (Myeloperoxidase [7]): 8.7 nM
- IC50 (Thyroid peroxidase): 4000 nM
- fraction unbound [9]: 0.02
- IC50 (Lactoperoxidase): > 8000 nM
- IC50 (Myeloperoxidase [11]): 6.8 nM
SMILES: Nc1cc(SCc2ccccc2F)c2nn[nH]c2n1
- inhibition in vivo at 30 mg/kg (Mus musculus [3]): 74%
- inhibition (Mus musculus [8]): Dose-dependent effect
- inhibition in vivo at 10 mg/kg (Mus musculus [10]): 50%
- inhibition (Mus musculus [12]): Active

- IC50 (Myeloperoxidase [7]): 8.5 nM
SMILES: Nc1cc(SCc2nn(-c3ccccc3)nc2C(F)F)c2nn[nH]c2n1

- IC50 (Myeloperoxidase [7]): 6.7 nM
SMILES: Nc1cc(OCc2c(Cl)cccc2Cl)c2nn[nH]c2n1

- IC50 (Myeloperoxidase [7]): 4.6 nM
SMILES: Nc1cc(SCc2c(Cl)cccc2Cl)c2nn[nH]c2n1
